The target in test [1] is T1, Human rhinovirus A protease (Human rhinovirus sp.) (UniProt Q4U254).
T1 sequence (whole entry): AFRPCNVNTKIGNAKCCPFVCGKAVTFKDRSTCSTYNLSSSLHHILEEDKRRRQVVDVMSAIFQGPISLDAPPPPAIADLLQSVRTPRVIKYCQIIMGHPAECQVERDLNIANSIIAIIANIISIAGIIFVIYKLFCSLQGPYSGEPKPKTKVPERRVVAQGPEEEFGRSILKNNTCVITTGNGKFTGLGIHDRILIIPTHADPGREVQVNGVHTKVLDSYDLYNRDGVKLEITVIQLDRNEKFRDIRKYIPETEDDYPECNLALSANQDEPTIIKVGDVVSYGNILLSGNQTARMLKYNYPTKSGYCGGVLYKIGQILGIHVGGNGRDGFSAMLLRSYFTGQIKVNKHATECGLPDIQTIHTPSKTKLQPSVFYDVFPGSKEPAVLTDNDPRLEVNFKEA
The test is described as follows: Binding affinity to GST-tagged human rhinovirus 3C protease assessed as labeling after 1 hr. A digest of the protocol: (§1)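 Enzyme at 10 μM (papain; recombinant GST-HRV3C protease; recombinant USP08) in 50 mM HEPES, 150 mM NaCl, 0.1 mM EDTA, pH 7.5, with a 10-fragment mixture at 100 μM each (final) and 1% DMSO. Incubated at 23 °C, 1 h for papain and HRV3C, 4 h for USP08. Gel-filtered, then intact-protein LC/ESI-MS with maximum-entropy deconvolution.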

In test [2] the target is T2, Papain (Carica papaya) (UniProt P00784).
T2 sequence (whole entry): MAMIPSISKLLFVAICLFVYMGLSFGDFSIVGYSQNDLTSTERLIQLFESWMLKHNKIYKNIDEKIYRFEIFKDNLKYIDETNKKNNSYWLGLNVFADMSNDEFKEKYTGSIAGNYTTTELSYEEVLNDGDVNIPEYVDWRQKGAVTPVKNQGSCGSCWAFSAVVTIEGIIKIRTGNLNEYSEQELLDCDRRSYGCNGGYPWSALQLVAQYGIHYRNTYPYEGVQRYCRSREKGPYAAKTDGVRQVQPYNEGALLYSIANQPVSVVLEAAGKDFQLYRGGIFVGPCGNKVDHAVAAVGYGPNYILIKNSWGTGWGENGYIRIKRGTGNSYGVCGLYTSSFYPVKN
The test is described as follows: Ratio of Kinact to Ki for papain by second-order papain inhibition plot. A digest of the protocol: (§2)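 Papain preactivated with 1 mM DTT for 30 min, then 3.84 μM preincubated up to 1 h with varying inhibitor in 50 mM Na3PO4/2 mM EDTA pH 6.2:acetonitrile (4:1). Aliquots taken every 10 min into 400 μM Cbz-Gly-ONp; p-nitrophenol absorbance followed, in duplicate. kobs from ln(% activity) vs time slopes; kinact/KI from kobs vs [I] slope (Kitz–Wilson).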

The target in test [3] is T2, Papain (Carica papaya). Nature of the test: Irreversible inhibition of papain assessed as covalent adducts after 16 to 64 hrs incubation at 100 uM by MS analysis.
Test [4] concerns the target T2, Papain (Carica papaya). Nature of the test: Irreversible inhibition of papain after 1 hr incubation at 100 uM by ESI-MS analysis in presence of 10 mM glutathione.
The target of test [5] is T2, Papain (Carica papaya). Nature of the test: Inhibition of papain by first-order papain inhibition plot. A digest of the protocol:
as §2

Test [6] concerns the target T2, Papain (Carica papaya). The test is described as follows: Irreversible inhibition of papain assessed as binding affinity cysteine after 1 hr incubation at 100 uM by ESI-MS analysis.
For test [7], the target named is T2, Papain (Carica papaya). Nature of the test: Irreversible inhibition of papain after 1 hr incubation at 100 uM by ESI-MS analysis. In outline:
as §1

For test [8], the target named is T2, Papain (Carica papaya). Nature of the test: Irreversible inhibition of papain assessed as binding affinity cysteine after 1 hr incubation at 1 mM by ESI-MS analysis.
Test [9] deals with T3, Ubiquitin carboxyl-terminal hydrolase 8 (Homo sapiens) (UniProt P40818).
T3 sequence (whole entry): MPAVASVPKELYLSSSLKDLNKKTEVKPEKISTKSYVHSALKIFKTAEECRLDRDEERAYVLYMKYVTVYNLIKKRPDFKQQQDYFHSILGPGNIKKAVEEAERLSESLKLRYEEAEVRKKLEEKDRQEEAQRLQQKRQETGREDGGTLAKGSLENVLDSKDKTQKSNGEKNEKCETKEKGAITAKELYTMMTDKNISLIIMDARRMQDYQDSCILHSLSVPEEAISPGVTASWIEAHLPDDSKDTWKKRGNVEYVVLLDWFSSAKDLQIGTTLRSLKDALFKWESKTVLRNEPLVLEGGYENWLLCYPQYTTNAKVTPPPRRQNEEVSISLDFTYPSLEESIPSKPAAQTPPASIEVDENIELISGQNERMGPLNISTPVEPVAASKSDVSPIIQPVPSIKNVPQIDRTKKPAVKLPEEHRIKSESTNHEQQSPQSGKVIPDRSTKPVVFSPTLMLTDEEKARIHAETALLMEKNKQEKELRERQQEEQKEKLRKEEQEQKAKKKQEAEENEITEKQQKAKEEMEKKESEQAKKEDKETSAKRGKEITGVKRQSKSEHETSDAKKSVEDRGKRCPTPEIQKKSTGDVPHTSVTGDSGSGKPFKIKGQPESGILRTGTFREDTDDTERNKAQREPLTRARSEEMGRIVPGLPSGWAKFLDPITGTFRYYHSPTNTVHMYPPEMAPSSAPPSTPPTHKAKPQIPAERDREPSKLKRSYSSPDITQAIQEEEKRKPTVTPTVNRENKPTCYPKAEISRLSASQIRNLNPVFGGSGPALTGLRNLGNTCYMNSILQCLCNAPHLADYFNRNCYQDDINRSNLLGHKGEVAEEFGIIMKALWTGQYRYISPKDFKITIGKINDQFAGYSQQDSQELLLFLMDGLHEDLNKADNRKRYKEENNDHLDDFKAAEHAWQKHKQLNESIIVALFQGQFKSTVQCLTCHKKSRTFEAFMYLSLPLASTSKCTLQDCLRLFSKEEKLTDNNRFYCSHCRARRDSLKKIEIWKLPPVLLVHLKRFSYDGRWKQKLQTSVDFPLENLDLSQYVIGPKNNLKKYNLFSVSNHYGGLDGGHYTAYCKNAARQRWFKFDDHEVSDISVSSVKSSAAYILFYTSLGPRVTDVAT
The test is described as follows: Binding affinity to deubiquitinase USP08 (unknown origin) assessed as labeling after 4 hrs incubation. In outline:
as §1

The record followed here is ChEMBL document CHEMBL3259539, “A fragment-based method to discover irreversible covalent inhibitors of cysteine proteases” (J Med Chem, 2014).

The source made the active and inactive calls. The calls are words filed in the database; no cut-off is given here.

Regarding `COC(=O)/C=C/CNC(=O)c1ccc2ccccc2n1`, the Activity in [1] is 20%.
On the same count and under the same terms, for `COC(=O)/C=C/CNC(=O)c1cc2cc(Cl)cc(OC)c2o1` the value was 20%.
Consider `COC(=O)/C=C/CNC(=O)[C@H](CNC(C)=O)Cc1ccccc1`, for which the Ratio on Papain (Carica papaya) [2] was 0.386.
For the molecule `COC(=O)/C=C/CNC(=O)c1csc(-c2cccs2)n1`, in [1], the Activity was 35%.
Consider `COC(=O)/C=C/CNC(=O)c1ccc(C2CCCO2)s1` (configuration not stated), for which, on Papain (Carica papaya) [2], the Ratio turned out to be 0.037.
For `COC(=O)/C=C/CNC(=O)c1cc(-c2ccc(C)cc2)no1`, the inhibition entry at Papain (Carica papaya) [3], on Papain (Carica papaya) [4], on Papain (Carica papaya) [5], at Papain (Carica papaya) [6], at Papain (Carica papaya) [7] and at Papain (Carica papaya) [8] was “Active” throughout. Moreover, at Papain (Carica papaya) [2], the Ratio was determined as 1.23. Also, the result in [9] was inactive.
For `COC(=O)/C=C/CNC(=O)[C@@H](CNC(C)=O)Cc1ccccc1`, the Ratio on Papain (Carica papaya) [2] came out at 6.58.
With `COC(=O)/C=C/CNC(=O)c1ccccc1NC(=O)Nc1ccc(Cl)cc1`, the Activity in test [9] turned out to be 30%.
Take `COC(=O)/C=C/CNC(=O)[C@@H](CNC(C)=O)CC(C)C`: the Ratio at Papain (Carica papaya) [2] worked out at 1.1.
Regarding `COC(=O)/C=C/CNC(=O)c1sc(-c2ccccc2F)nc1C`, the inhibition result at Papain (Carica papaya) [3], at Papain (Carica papaya) [4], on Papain (Carica papaya) [5], on Papain (Carica papaya) [6], on Papain (Carica papaya) [7] and at Papain (Carica papaya) [8] was “Active” each time. Also, at Papain (Carica papaya) [2], the Ratio came out at 0.409. The Activity in test [9] stood at 30%.
As to `COC(=O)/C=C/CNC(=O)C1CCN(C(=O)CC(C)C)CC1`, the inhibition result at Papain (Carica papaya) [3], at Papain (Carica papaya) [4], at Papain (Carica papaya) [5], at Papain (Carica papaya) [6], on Papain (Carica papaya) [7] and at Papain (Carica papaya) [8] was “Active” in each case. The Ratio on Papain (Carica papaya) [2] amounted to 0.461. Also, the outcome in [9] was inactive.
